Compounds with a hit are over-represented: about 1.4% of the library has one in this group of screens.
HTR5A inv ctr – counter-screen for OPRM1-OPRD1 inverse agonists: human HTR5A inverse agonism | P47898 | HTR5A cell line, luminescence | inhibition, % at 9.3 µM | 0.083% of 340,000 active | AID 504634; in the data active = inhibition mostly above about 23%, no sharp cut-off; inactive = mostly below about 18%;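 note: 0% = cells with DMSO and 100% = no-cell wells with DMSO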
HTR5A ag ctr – activates human HTR5A in OPRM1-OPRD1 agonist counter-screen | P47898 | HTR5A agonist assay, luminescence, cell-based | activation, % at 9.3 µM | 0.61% of 340,000 active | AID 504692; in the data active = activation mostly above about 9.5%, no sharp cut-off; inactive = mostly below about 7.6%;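 note: 0% = cells with vehicle only and 100% = reference agonist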
Arr AP2 block – blocks beta-arrestin peptide binding to AP2 adaptin; FITC-arrestin peptide / GST-AP2 beads, flow cytometry; AP2 beta2 appendage carries R879A mutation; inhibition, % at 10 µM; 0.31% of 340,000 active;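 active = inhibition above a set limit, near 3 SD of compounds lacking own fluorescence, cut at about 54% in these data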;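 note: plate controls were DMSO wells for no effect and 5 µM unlabelled arrestin peptide for full effect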
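Assay system: GST-AP2 R879A bound to glutathione beads, E. coli-expressed; Medium: PBS with 0.05% Tween 20 and 0.1% BSA; Also added: fluorescein-tagged arrestin peptide at 50 nM final; Timing: 12 min plus 1 h, RT; Measured by: flow cytometry, FL1 (488/535 nm); Evaluation: percent drop in bead-associated FITC signal.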
DAGLB inhibitor – blocks human DAGLB lipase activity; Q8NCG7; HEK293T DAGLB membrane lysate, EnzChek fluorogenic substrate; inhibition, % at 5.17 µM; 0.059% of 340,000 active; AID 504411; in the data active = inhibition above about 34%;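 note: 0% = enzyme with vehicle and 100% = wells lacking enzyme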
Target sequence (Q8NCG7 whole entry, looked up): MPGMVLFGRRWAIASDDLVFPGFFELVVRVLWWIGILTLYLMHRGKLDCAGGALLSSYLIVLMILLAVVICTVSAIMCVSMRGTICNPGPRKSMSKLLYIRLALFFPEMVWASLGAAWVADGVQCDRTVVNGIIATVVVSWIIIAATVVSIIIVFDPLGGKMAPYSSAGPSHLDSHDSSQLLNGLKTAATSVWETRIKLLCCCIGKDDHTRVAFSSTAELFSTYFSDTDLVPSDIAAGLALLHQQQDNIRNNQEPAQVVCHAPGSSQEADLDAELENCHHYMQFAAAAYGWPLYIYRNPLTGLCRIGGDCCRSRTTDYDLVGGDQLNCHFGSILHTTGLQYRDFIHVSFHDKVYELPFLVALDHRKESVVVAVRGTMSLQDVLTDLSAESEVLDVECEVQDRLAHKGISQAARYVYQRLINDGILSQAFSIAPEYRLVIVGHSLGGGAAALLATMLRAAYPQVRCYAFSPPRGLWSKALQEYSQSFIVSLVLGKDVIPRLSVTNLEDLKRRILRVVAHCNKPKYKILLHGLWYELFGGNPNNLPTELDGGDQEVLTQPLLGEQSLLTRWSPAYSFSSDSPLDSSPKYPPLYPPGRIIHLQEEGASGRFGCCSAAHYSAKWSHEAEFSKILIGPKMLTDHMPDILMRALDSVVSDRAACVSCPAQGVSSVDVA
MOR-DOR ag – agonists of human mu-delta opioid receptor heterodimerization | P35372+P41143 | cells, OPRM1-OPRD1 heterodimerization, luminescence | activation, % at 9.3 µM | 0.3% of 340,000 active | AID 504326;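 note: 0% = vehicle-treated cells and 100% = reference agonist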
MOR-DOR inv ag – inverse agonist of human OPRM1-OPRD1 heterodimerization; P35372+P41143; cell-based MOR-DOR heterodimer luminescence, inverse agonism; inhibition, % at 9.3 µM; 0.21% of 340,000 active; in the data active = inhibition above about 22%, passing the limit was not always enough;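 note: 0% = cells with DMSO and 100% = wells without cells with DMSO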
OPRM1-D1 ag cf – OPRM1-OPRD1 heterodimer agonism, confirmation; shares compounds with MOR-DOR ag; cells, MOR-DOR heterodimerization, luminescence complementation; activation, % at 9.3 µM; 45% of 830 active; AID 504904;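 note: 0% = vehicle-treated cells and 100% = reference agonist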
HTR5A ag counter – counter-screen for OPRM1-OPRD1 agonists: human HTR5A agonism; AID 504905; 8% of 830 active; shares compounds with MOR-DOR ag; HTR5A agonist counterscreen, cell luminescence; activation, % at 9.3 µM; in the data active = activation above about 17%;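 note: 0% = vehicle-treated cells and 100% = reference agonist response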
MOR-DOR inv conf – confirmation of human OPRM1-OPRD1 heterodimerization inverse agonists. shares compounds with MOR-DOR inv ag. cells expressing OPRM1/OPRD1 heterodimer, luminescence. inhibition, % at 9.3 µM. 20% of 580 active. AID 504900; in the data active = inhibition above about 32%;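 note: 0% = cells with DMSO and 100% = wells lacking cells with DMSO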
HTR5A inv ctr2 – inverse agonist of human HTR5A in OPRM1-OPRD1 counter-screen; shares compounds with MOR-DOR inv ag; HTR5A-expressing cells, luminescence, inverse agonism; inhibition, % at 9.3 µM; 580 tested, under 10 active; AID 504914; call rule not given here;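 note: 0% = cells with DMSO and 100% = no-cell wells with DMSO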
Arr AP2 CP1 – blocks beta-arrestin peptide binding to human AP2 | AID 504908 | GST-AP2 beads, FITC arrestin peptide binding, flow cytometry; GST-fused beta2-adaptin appendage, R879A mutant | shares compounds with Arr AP2 block | inhibition, % at 10 µM | 2% of 1,300 active;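 active = inhibition above a set limit, roughly 3 SD of non-fluorescent compound noise, cut at about 38% in these data; inactive = inhibition at or below that limit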;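 note: loss of bead fluorescence from 50 nM FITC arrestin peptide bound to appendage; 0% = negative control wells and 100% = excess unlabelled arrestin peptide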
GST GSH counter – GST-GSH bead binding interference, counter-screen | shares compounds with Arr AP2 block | GST-fluorescein binding to GSH beads, fluorescence | inhibition, % at 10 µM | 2% of 1,300 active | AID 588338;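 active = inhibition above 50%, about 3 SD of the inhibition seen with non-fluorescent compounds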;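 note: fluorescein maleimide labelled GST captured on 4 micron glutathione beads; higher means more loss of bead fluorescence from quenching or blocked binding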
* marks the source's active call; other numbers are inactive results; i = inactive; · = no result given. Cut-off read from the data, not from the text of the source, unless noted: active = activation above about 18%; inactive = the rest.

SMILES	HTR5A inv ctr	HTR5A ag ctr	Arr AP2 block	DAGLB inhibitor	MOR-DOR ag	MOR-DOR inv ag	MOR-DOR inv conf	HTR5A inv ctr2	others
O=C(CN1C(=O)C2C3C=CC(C3)C2C1=O)OCC(=O)c1ccc(Cl)c([N+](=O)[O-])c1 (stereo unspecified)	21	-8	11	0	-14	78*	84*	19
CCN(CC)CC(C)(C)C(=O)/C=C/c1ccc(/C=C/C(=O)C(C)(C)CN(CC)CC)cc1	6	-1	-4	-3	-9	43*	-2	24
O=C(Cc1ccc(NC(=O)C2CCN(C(=O)C3CCCC3)CC2)cc1)Nc1cccc(C(=O)N2CCCCC2)c1	14	-4	1	-1	1	-4	·	·
CCC(OC(=O)C(C)N1C(=O)C(=O)c2ccccc21)C(=O)Nc1ccccc1OC (stereo unspecified)	2	-4	-9	-1	-8	48*	10	4
COc1cc(/C=C/CNC[C@H]2O[C@@H](n3cc(C)c(=O)[nH]c3=O)C[C@@H]2O)ccc1O	·	·	·	-1	·	·	·	·
CC(CC(=O)N(CCC1=CCCCC1)c1c(N)n(Cc2ccccc2)c(=O)[nH]c1=O)c1ccccc1 (stereo unspecified)	-17	-4	68*	5	39*	-257	·	·	OPRM1-D1 ag cf=33*;HTR5A ag counter=10;Arr AP2 CP1=0;GST GSH counter=-3
CCOCCCNC(=O)c1cc2c(s1)-c1ccccc1SC2	-8	2	9	-1	-2	9	·	·
Cc1cc(C(=O)NNC(=S)NC(C)c2ccccc2)c2ccccc2n1 (stereo unspecified)	-12	3	22	2	-6	34*	5	-13
CC(Oc1ccccc1)C(=O)N=Nc1c(O)[nH]c2ccc([N+](=O)[O-])cc12 (stereo unspecified)	10	-4	6	15	-6	45*	17	-8
Cc1cc(NC(=O)c2sccc2C)n(-c2nc3ccccc3[nH]2)n1	10	6	8	-20	-3	16	·	·	Arr AP2 CP1=-6;GST GSH counter=1
Cc1ccsc1CN(C)C(=O)c1cc(S(=O)(=O)N2CCOCC2)ccc1N1CCCC1	-10	4	-8	-1	-1	6	·	·
O=C(CCC(=O)OCc1cccc([N+](=O)[O-])c1)Nc1ccccc1Cl	11	-5	5	-4	-4	18	·	·
CC(C)c1ccc(NC(=O)Nc2cnccn2)cc1	-18	-7	-7	0	-1	4	·	·	Arr AP2 CP1=-2;GST GSH counter=-5
CCc1ccc(CNC(=O)C2CCN(S(=O)(=O)N3CCCCC3)CC2)cc1	·	·	·	-4	·	·	·	·
COc1ccc(CC(=O)Nc2ccc(S(=O)(=O)Nc3cc(C)nc(C)n3)cc2)cc1OC	·	·	·	-1	·	·	·	·
O=C1C=CC(=O)c2c(O)c(N3CCN(CCOCCO)CC3)c(Br)c(O)c21	8	-2	69*	4	25*	-123	·	·	OPRM1-D1 ag cf=6;HTR5A ag counter=-4;Arr AP2 CP1=52*;GST GSH counter=20
Cc1cc(C(=O)OCC(=O)c2cccc([N+](=O)[O-])c2)c2ccccc2n1	-3	-8	-3	0	-12	60*	38*	18
Cc1ccc(CCCNC(=O)C2CCC(=O)N(Cc3cccc(F)c3)C2)cc1 (stereo unspecified)	16	4	8	2	-1	8	·	·	Arr AP2 CP1=-10;GST GSH counter=3
O=C(COC(=O)c1cnccn1)c1cccc([N+](=O)[O-])c1	-2	-8	18	1	-12	65*	-254	-45
Cc1ccc(C(=O)COC(=O)CN2C(=O)C3CC=CCC3C2=O)cc1[N+](=O)[O-] (stereo unspecified)	1	-4	4	-1	-9	50*	48*	20
Cc1cc(C(=O)NNC(=O)c2ccc(Cl)cc2)c2ccccc2n1	9	-3	23	-3	-1	5	·	·
ON1C2CCCCC2N(O)C1c1ccccc1C(F)(F)F (stereo unspecified)	9	-4	-8	1	-8	44*	-52	10
Cc1ccccc1CN1C(=O)C(O)(CC(=O)c2ccncc2)c2ccccc21 (stereo unspecified)	3	-1	-12	4	-8	45*	-84	-32
O=C(CN1C(=O)C2C3CCC(C3)C2C1=O)OCC(=O)c1cccc([N+](=O)[O-])c1 (stereo unspecified)	35*	-14	8	0	-13	85*	-179	-27
COc1ccc(CCNC(=O)c2cc(S(=O)(=O)N3CCOCC3)ccc2N2CCCC2)cc1OC	-35	12	-11	-2	-1	8	·	·	Arr AP2 CP1=-11;GST GSH counter=2
SMILES	HTR5A inv ctr	HTR5A ag ctr	Arr AP2 block	DAGLB inhibitor	MOR-DOR ag	MOR-DOR inv ag	MOR-DOR inv conf	HTR5A inv ctr2	others
Cc1ccc2c(c1)C(=O)C(=O)N2CC(=O)Nc1ccccc1NC(=O)c1ccccn1	2	-1	0	2	-9	47*	i	-5
O=C(Cc1ccccc1)OCC(=O)c1cccc([N+](=O)[O-])c1	1	0	-19	-1	-13	52*	29	9
COc1ccccc1NS(=O)(=O)c1ccc(C)c(C(=O)NCC2(N(C)C)CCCCC2)c1	-4	2	6	-1	1	-3	·	·	Arr AP2 CP1=3;GST GSH counter=-4
O=C(CCN1C(=O)C2C3CC(C(Br)C3Br)C2C1=O)OCC(=O)c1cccc([N+](=O)[O-])c1 (stereo unspecified)	18	1	0	1	-3	21*	38*	15
CCOC(=O)C1=C(COC(=O)Cc2ccc(OC)c(OC)c2)NC(=O)NC1C (stereo unspecified)	7	-3	38	0	-1	3	·	·	Arr AP2 CP1=-7;GST GSH counter=3
CCCCCCN1C[C@H](n2cc(-c3ccc(F)cc3)nn2)[C@@H](O)C[C@@H]1c1ccc(Cl)cc1	·	·	·	-9	·	·	·	·
CC1CCC(C(O)(C(=O)c2ccccc2)c2ccccc2)C(=O)C1 (stereo unspecified)	·	·	·	-13	·	·	·	·
Cc1ccc(N2C(=O)C(F)(F)C2c2ccccc2)cc1 (stereo unspecified)	16	-3	13	-10	10	-52	·	·
CN1C[C@@H]2[C@@H]3C(=O)N(Cc4ccccc4)C(=O)[C@@H]3[C@](Cc3ccccc3)(C1=O)N2C(=O)c1ccc(Br)cc1	-3	1	-1	1	-1	3	·	·
CC12CCC(=O)N1C(C(=O)OCC(=O)Nc1cccc(Br)c1)CS2 (stereo unspecified)	9	-3	-20	1	-1	7	·	·	Arr AP2 CP1=1;GST GSH counter=-4
Cc1cc(C(=O)N/N=C/c2cc(Br)cc([N+](=O)[O-])c2O)c2ccccc2n1	11	-3	36	15	-4	22*	-1	7

From PubChem
